Experiment [1] can be described thus: inhibitors of TNFa-induced NFkB p65 translocation, primary screen, imaging, HUVEC, MLSMR starter and 10KST1 sets (AID 438;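 active = inhibition above 20% together with a positive visual image hit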;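 note: compound added about 3h40 before a 20 min TNFalpha stimulation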;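 for inhibition: signal is the nuclear over cytoplasmic p65 intensity ratio per well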). The conditions noted are these: HUVEC TNFa-induced p65 nuclear translocation; cell count: measured here: nuclei count (cytotoxicity indicator), at 2.08 µM; inhibition: at 2 µM, stronger effect = higher value, 0% TNFa-plus-vehicle, 100% no-TNFa wells.

Experiment [2] can be described thus: endothelial E-selectin expression blockers – imaging, HUVEC, immunofluorescence, MLSMR starter and 10KST1 sets, primary screen (AID 487;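 active = visually confirmed hit in the image check and inhibition above 20%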;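 for inhibition: signal is fraction of cell area covered by stained E-selectin grains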;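 for nuclei count: 100% = median nuclei count of all wells on the same plate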). The conditions noted are these: HUVEC TNFalpha-induced E-selectin immunofluorescence imaging, at 2 µM; inhibition: stronger effect = higher value; nuclei count: measured here: cell number, toxicity.
A short description of experiment [3]: Primary imaging screen for DUSP6 inhibitors that restore phospho-Erk in transfected HeLa cells, chemical complementation (AID 609;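 active = compounds giving at least 50% inhibition in the cell-based MKP-3 phosphatase rescue imaging test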;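 for inhibition: phospho-Erk level distribution per well compared with pooled transfected vehicle control wells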). Particulars: HeLa MKP-3 transfected, phospho-Erk imaging KS statistic, at 10 µM, cells stimulated with TPA for 15 min.
In experiment [4] the target is Dual specificity protein phosphatase 6 (Homo sapiens) (UniProt Q16828). Described as above. Particulars: HeLa MKP-3 transfected, phospho-Erk imaging KS statistic; at 10 µM; stronger effect = higher value; cells stimulated with TPA for 15 min.
The target of experiment [5] is Voltage-gated potassium channel subunit beta-2 (Rattus norvegicus) (UniProt P62483). The experiment is described as follows: inhibitors of rat Kvbeta2 reductase activity – biochemical, NADPH fluorescence, primary screen (AID 622;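 active = fluorescence slope higher than the sample average by over 3 SD, cut at about -0.22 in these data, passing the limit was not always enough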;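 note: slope of raw intensity against log time taken from 70 to 1610 s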). Particulars: recombinant KvBeta, 4-cyanobenzaldehyde reduction, at 10 µM, stronger effect = higher value.
The target is the same in experiment [6]. Briefly: enhancers of rat Kvbeta2 NADPH turnover – biochemical, NADPH fluorescence, primary screen (AID 623;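 active = NADPH fluorescence slope more negative than the mean of all samples by about 3 SD, 99.7% confidence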;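 note: fluorescence intensity change per second fitted from 20 to 320 s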). The conditions noted are these: Recombinant KvBeta, NADPH fluorescence decrease slope, 10 min; at 10 µM; stronger effect = lower value.
For experiment [7], the target named is Alpha-2C adrenergic receptor (Homo sapiens) (UniProt P18825). Briefly: compounds altering alpha2C-coupled GIRK flux – cell-based, HEK293 alpha2C/GIRK1/2, thallium flux, primary screen (AID 624;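 active = fluorescence slope after compound addition differing from the mean of all screened samples at 99.7% confidence, in either direction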;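 note: slope of fluorescence ratio to pre-addition baseline per second over 15 to 24 s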). The conditions noted are these: thallium flux BTC fluorescence, at 10 µM, actives lie on both sides.
Experiment [8] in a line: inhibitors of larval lipid processing in zebrafish, primary screen, whole organism, PED6 fluorescence, gall bladder and intestine (AID 686).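 Note: larvae 5 to 7 days old with five fish per well; signal comes from phospholipase A2 cleavage of quenched PED6 carried via bile; overnight exposure to compound and PED6 before scoring.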 The conditions noted are these: Zebrafish larvae PED6 lipid processing, fluorescence scoring; screened at 20 µM (by protocol). An outline of the steps:
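Test system – live zebrafish larvae aged 5-7 days, whole organism · Buffer or medium – E3 fish medium · Reagent – quenched phospholipase substrate PED6, 100 nM final, ingested by larvae · Doses – 20 µM single dose · Incubation – overnight compound and PED6 incubation · Technique – visual fluorescence microscopy scoring of gall bladder, gut · Read-out basis – visual per-well fluorescence inhibition score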

Experiment [9] in a line: loss of swimming-algae plug formation – whole organism, Chlamydomonas reinhardtii, WT vs cilia-less mutant, absorbance, 96-well, primary screen (AID 463189;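 active = inhibition at or above 50% relative to wild type and mutant plate controls; inactive = inhibition below 50%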;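 note: 0% = wild type cc124 cells in DMSO and 100% = ciliumless bld1 mutant cells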). The conditions noted are these: Chlamydomonas reinhardtii gravitaxis, OD600 absorbance, 2 days; at 10 µM; stronger effect = higher value.
Setting [10] is: measured here: cell density z-score.
Where [11] appears, read: measured here: nuclear c-Myc green intensity z-score.
Setting [12] is: measured here: nuclear pErk red intensity z-score, stronger effect = higher value.

This is an account of results in PubChem BioAssay.

Structures are written as SMILES. The source made the active and inactive calls.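 Rule for the calls, unless noted: active = a full or partial loss of lipid-probe fluorescence in the fish gall bladder, intestine or both, judged by eye; inactive = no fluorescence loss, or compound toxic to the fish.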

Dual specificity protein phosphatase 6 (Homo sapiens), sequence (Q16828 whole entry, looked up): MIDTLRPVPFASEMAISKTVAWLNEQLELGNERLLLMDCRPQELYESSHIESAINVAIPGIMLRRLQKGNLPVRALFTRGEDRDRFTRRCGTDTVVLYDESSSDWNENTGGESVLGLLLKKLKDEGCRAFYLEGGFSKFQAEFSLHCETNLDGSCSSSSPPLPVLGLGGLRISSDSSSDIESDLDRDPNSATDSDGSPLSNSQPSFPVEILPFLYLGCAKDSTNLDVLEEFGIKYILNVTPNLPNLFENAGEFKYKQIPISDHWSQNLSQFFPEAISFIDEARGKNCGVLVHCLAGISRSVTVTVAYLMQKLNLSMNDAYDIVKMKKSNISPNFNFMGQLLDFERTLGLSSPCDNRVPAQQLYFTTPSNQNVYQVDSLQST
Voltage-gated potassium channel subunit beta-2 (Rattus norvegicus), sequence (P62483 whole entry, looked up): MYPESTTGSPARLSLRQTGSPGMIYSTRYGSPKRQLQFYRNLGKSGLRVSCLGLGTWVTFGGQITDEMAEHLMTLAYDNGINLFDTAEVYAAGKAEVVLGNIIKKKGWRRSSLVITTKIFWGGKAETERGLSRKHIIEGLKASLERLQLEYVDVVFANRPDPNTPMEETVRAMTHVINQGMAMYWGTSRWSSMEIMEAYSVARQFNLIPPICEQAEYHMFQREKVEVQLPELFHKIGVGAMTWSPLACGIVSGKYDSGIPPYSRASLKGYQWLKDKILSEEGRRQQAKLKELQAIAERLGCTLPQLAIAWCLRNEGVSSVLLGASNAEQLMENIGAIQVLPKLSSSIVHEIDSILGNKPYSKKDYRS
Alpha-2C adrenergic receptor (Homo sapiens), sequence (P18825 whole entry, looked up): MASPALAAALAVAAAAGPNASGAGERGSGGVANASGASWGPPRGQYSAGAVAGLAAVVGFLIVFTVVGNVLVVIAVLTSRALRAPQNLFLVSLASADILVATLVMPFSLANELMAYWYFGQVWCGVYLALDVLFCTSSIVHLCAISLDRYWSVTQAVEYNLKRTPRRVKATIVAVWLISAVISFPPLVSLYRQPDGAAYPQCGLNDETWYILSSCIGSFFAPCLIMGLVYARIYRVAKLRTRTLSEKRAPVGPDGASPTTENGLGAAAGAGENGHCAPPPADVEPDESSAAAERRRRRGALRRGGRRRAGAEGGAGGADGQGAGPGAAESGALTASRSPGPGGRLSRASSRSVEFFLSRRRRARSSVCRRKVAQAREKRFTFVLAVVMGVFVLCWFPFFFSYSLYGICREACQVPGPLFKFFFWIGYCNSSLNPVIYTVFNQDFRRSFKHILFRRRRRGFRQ

As for `CCOC(=O)c1c(C)n(C)c2ccc(OC)c(NC(=O)CN3CCN(Cc4ccccc4)CC3)c12`, the cell count in experiment [1] worked out at 291. For the same compound, the inhibition (as a rule, the change of the read-out against control, counted positive when it falls) in [1] is 0.8% (inactive); in [2] it was -14% (inactive); in experiment [4] it was -6.59% (inactive); in [9], -10.1% (inactive). The nuclei count in experiment [2] came out at 93.5%. Also, the z-score in experiment [3] (setting [10]) is -0.908; in [3] (setting [11]) it was 0.5; in experiment [3] (setting [12]), 1.45. Further, the fluorescence slope in experiment [5] is -0.431 (inactive). Moreover, the NADPH fluorescence slope in experiment [6] was -0.000147 (inactive). In [7], the slope is 0.00677 (inactive). For the same compound, the result in experiment [8] was inactive.

As for `Cc1ccc2[nH]c3c(N4CCN(Cc5ccc6c(c5)OCO6)CC4)ncnc3c2c1`, the cell count in [1] stood at 390. Besides, the inhibition in [1] is -21.4% (inactive); in [2], -47.6% (inactive); in experiment [4], -3.5% (inactive); in experiment [9], 140% (active). The compound further yielded a nuclei count in [2] of 168%. Also, the z-score is -0.222 in experiment [3] (setting [10]), 0.595 in experiment [3] (setting [11]) and -3.73 in [3] (setting [12]). Besides, the fluorescence slope in experiment [5] was -0.396 (inactive). Moreover, the NADPH fluorescence slope in experiment [6] is -0.000159 (inactive). Besides, the slope in experiment [7] is 0.00427 (inactive). Besides, in [8], the outcome is “inactive; toxic”.

In the case of `c1ccc(OCc2nn3c(-c4cccnc4)nnc3s2)cc1`, in experiment [1], the cell count was found to be 598. The inhibition in [1] was -6.1% (inactive); in experiment [2], -87.1% (inactive); in experiment [4] it was -16.8% (inactive); in [9], 22.5% (inactive). In experiment [2], this compound registered a nuclei count of 146%. The z-score was 0.586 in [3] (setting [10]), -1.52 in experiment [3] (setting [11]) and -0.25 in [3] (setting [12]). Further, the fluorescence slope in [5] is -0.423 (inactive). In [6], the NADPH fluorescence slope was -5.5e-05 (inactive). Moreover, the slope in [7] was 0.0063 (inactive). Besides, the outcome in experiment [8] was inactive.

Consider `CC(C)OC(=O)[C@H]1[C@H](c2ccc(Cl)cc2)[C@@](C#N)(C(N)=O)[C@@H]2C=CC(C(N)=O)=CN21`, for which the cell count in experiment [1] came out at 523. Further, the inhibition is -4.9% (inactive) in experiment [1], -24% (inactive) in experiment [2], 2.46% (inactive) in [4] and 6.97% (inactive) in experiment [9]. The nuclei count in experiment [2] was determined as 155%. Also, the z-score in [3] (setting [10]) was 0.333; in experiment [3] (setting [11]), 0.745; in [3] (setting [12]), -0.843. In addition, the fluorescence slope in experiment [5] is -0.335 (inactive). Further, the NADPH fluorescence slope in experiment [6] is 1.2e-05 (inactive). Besides, the slope in experiment [7] was 0.00427 (inactive). Besides, in [8], the outcome was inactive.

In the case of `CCOC(=O)CSC1=C(C#N)C(c2ccc(OC)cc2)C2=C(CC(C)(C)CC2=O)N1` (centres undefined), the cell count in experiment [1] came to 362. The inhibition in experiment [1] is -10.7% (inactive); in [2] it was -126% (inactive); in [4], -8.59% (inactive); in experiment [9], 25.7% (inactive). This compound showed a nuclei count in [2] of 174%. The figures for the z-score in [3] (setting [10]), in experiment [3] (setting [11]) and in experiment [3] (setting [12]) were 0.65, -1.25 and -0.233, respectively. Moreover, the fluorescence slope in experiment [5] was -0.411 (inactive). The NADPH fluorescence slope in experiment [6] was -0.000354 (inactive). In addition, the slope in experiment [7] was 0.00489 (inactive). Besides, the result in [8] was inactive.

Consider `CCOC(=O)CSc1nc(N)c(C#N)c(-c2ccc(OC)cc2)c1C#N`, for which the cell count in [1] is 475. The inhibition in experiment [1] was 1.6% (inactive); in [2], -88.5% (inactive); in experiment [4], 24.7% (inactive); in experiment [9] it was -7.05% (inactive). In experiment [2], this compound had a nuclei count of 127%. In addition, the z-score worked out at 0.441 in experiment [3] (setting [10]), 1.58 in experiment [3] (setting [11]) and 1.28 in experiment [3] (setting [12]). For the same compound, the fluorescence slope in experiment [5] was -0.52 (inactive). Besides, the NADPH fluorescence slope in [6] was -3.8e-05 (inactive). The slope in experiment [7] was 0.00551 (inactive). For the same compound, the call in experiment [8] was inactive.

Consider `C=CCOc1nc2c(c(=O)n(Cc3ccc(Cl)c(Cl)c3)c(=O)n2C)n1C`, for which, in experiment [1], the cell count was 654. For the same compound, the inhibition was 0.8% (inactive) in experiment [1], -39.8% (inactive) in [2], -2.91% (inactive) in [4] and -5.33% (inactive) in [9]. Moreover, the nuclei count in experiment [2] is 140%. In addition, the z-score in experiment [3] (setting [10]) is 1.05; in [3] (setting [11]), 1.15; in [3] (setting [12]), -1.45. In addition, the fluorescence slope in [5] is -0.492 (inactive). Besides, the NADPH fluorescence slope in experiment [6] is -0.000116 (inactive). For the same compound, the slope in [7] was 0.00594 (inactive). In addition, in [8], the result was inactive.

As to `CCCCC1(C(=O)OCC)CC(CN2CCOCC2)OC1=O` (centres undefined), the cell count in [1] is 448. The inhibition is -21.5% (inactive) in experiment [1], -182% (inactive) in experiment [2], -8.95% (inactive) in experiment [4] and 3.54% (inactive) in experiment [9]. The same compound yielded a nuclei count in experiment [2] of 167%. The z-score was -1.27 in experiment [3] (setting [10]), -1.52 in experiment [3] (setting [11]) and 2.46 in [3] (setting [12]). The fluorescence slope in experiment [5] was -0.314 (inactive). Further, the NADPH fluorescence slope in [6] was 1.1e-05 (inactive). Moreover, the slope in [7] is 0.00504 (inactive). The compound was called inactive in [8].

In the case of `CC(C)CC(C(=O)O)C(C)CC(=O)Nc1ccn(-c2ccccc2)n1` (centres undefined), the cell count in experiment [1] was determined as 345. Also, the inhibition was -19.4% (inactive) in [1], -326% (inactive) in experiment [2], 15.1% (inactive) in [4] and 13.3% (inactive) in experiment [9]. The nuclei count in experiment [2] worked out at 150%. Moreover, the z-score in experiment [3] (setting [10]) is 1.41; in [3] (setting [11]) it was -1.41; in experiment [3] (setting [12]), -0.175. Besides, the fluorescence slope in experiment [5] is -0.401 (inactive). Further, the NADPH fluorescence slope in experiment [6] is -3.3e-05 (inactive). The slope in experiment [7] was 0.0075 (inactive). For the same compound, the result in [8] was inactive.

Regarding `CC1(C)Cc2c(C#N)c(NCc3ccco3)nc(-c3ccco3)c2CO1`, in experiment [1], the cell count came to 598. The inhibition in experiment [1] is 3.9% (inactive); in experiment [2], -12.9% (inactive); in [4], -6.86% (inactive); in experiment [9], 53.9% (active). Besides, in [2], the nuclei count was found to be 178%. Further, the results for the z-score in [3] (setting [10]), in experiment [3] (setting [11]) and in [3] (setting [12]) were 0.978, -1.81 and 0.89, respectively. The fluorescence slope in experiment [5] is -0.29 (inactive). In experiment [6], the NADPH fluorescence slope was -9.7e-06 (inactive). For the same compound, the slope in [7] is 0.00397 (inactive). For the same compound, the outcome in experiment [8] was “active; weak signal in gallbladder and intestine”.

`COc1ccc(-c2cc(=O)[nH]c(=O)[nH]2)cc1`: in experiment [1], the cell count worked out at 636. Besides, the inhibition in [1] was -16% (inactive); in [2], -269% (inactive); in experiment [4] it was 3.66% (inactive); in [9] it was -6.46% (inactive). Besides, the nuclei count in experiment [2] came out at 186%. Moreover, the z-score in experiment [3] (setting [10]) is -0.456; in [3] (setting [11]), 0.584; in experiment [3] (setting [12]), 0.91. Besides, the fluorescence slope in [5] was -0.466 (inactive). In addition, the NADPH fluorescence slope in experiment [6] was -0.000273 (inactive). Further, the slope in experiment [7] is 0.00552 (inactive). The call in experiment [8] was inactive.

Regarding `N#Cc1c(-c2ccccc2Cl)cc(C2CC2)nc1N`, the cell count in experiment [1] was determined as 577. In addition, the inhibition in experiment [1] is -16.2% (inactive); in experiment [2], -31.3% (inactive); in experiment [4], -2.47% (inactive); in [9], -9.3% (inactive). The nuclei count in [2] amounted to 172%. Also, the figures for the z-score in experiment [3] (setting [10]), in [3] (setting [11]) and in [3] (setting [12]) were 0.235, -0.47 and 0.466, respectively. Further, the fluorescence slope in experiment [5] was -0.415 (inactive). For the same compound, in experiment [6], the NADPH fluorescence slope is -2.4e-05 (inactive). Also, the slope in experiment [7] was 0.00637 (inactive). In addition, in [8], the compound was classed as inactive.

Consider `CCCCOC(=O)Nc1ccc(S(=O)(=O)Nc2nc(C)cc(C)n2)cc1`, for which the cell count in [1] turned out to be 515. Besides, the inhibition is -10.1% (inactive) in [1], -17.4% (inactive) in [2], 2.92% (inactive) in experiment [4] and -15.6% (inactive) in experiment [9]. The compound further showed a nuclei count in [2] of 128%. Moreover, the z-score was 0.944 in [3] (setting [10]), 1.82 in experiment [3] (setting [11]) and -0.786 in experiment [3] (setting [12]). Also, in experiment [5], the fluorescence slope is -0.439 (inactive). The NADPH fluorescence slope in experiment [6] is -1.7e-05 (inactive). Moreover, in experiment [7], the slope was 0.00517 (inactive). Besides, the result in [8] was inactive.
